Laboratory results published in ChEMBL document CHEMBL3774372, “Design, physico-chemical properties and biological evaluation of some new N-[(phenoxy)alkyl]- and N-{2-[2-(phenoxy)ethoxy]ethyl}aminoalkanols as anticonvulsant agents” (Bioorg Med Chem, 2016).
Active and inactive are the calls of the source. The rule behind the calls is not given here.

Key:
[1] = molecular target: D(3) dopamine receptor (Homo sapiens) (UniProt P35462); assay: Displacement of [3H]methylspiperone from human recombinant Dopamine D3 receptor expressed in CHO cells at 10^-5 M; type: cell-based
Outline: (§1)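 Radioligand displacement screen with the test agent at a single 10^-5 M concentration; receptor source and radioligand per target as tabulated (recombinant human cell lines or rat cerebral cortex/urinary bladder).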

[2] = molecular target: Glucocorticoid receptor (Homo sapiens) (UniProt P04150); assay: Displacement of [3H]dexamethasone from glucocorticoid receptor in human IM9 cells at 10^-5 M; type: cell-based; conditions: IM-9; outline: as §1
[3] = molecular target: Muscarinic acetylcholine receptor M1 (Homo sapiens) (UniProt P11229); assay: Displacement of [3H]pirenzepine from human recombinant muscarinic M1 receptor expressed in CHO cells at 10^-5 M; type: cell-based; outline: as §1
Sequence of Muscarinic acetylcholine receptor M1 (Homo sapiens) (P11229 whole entry): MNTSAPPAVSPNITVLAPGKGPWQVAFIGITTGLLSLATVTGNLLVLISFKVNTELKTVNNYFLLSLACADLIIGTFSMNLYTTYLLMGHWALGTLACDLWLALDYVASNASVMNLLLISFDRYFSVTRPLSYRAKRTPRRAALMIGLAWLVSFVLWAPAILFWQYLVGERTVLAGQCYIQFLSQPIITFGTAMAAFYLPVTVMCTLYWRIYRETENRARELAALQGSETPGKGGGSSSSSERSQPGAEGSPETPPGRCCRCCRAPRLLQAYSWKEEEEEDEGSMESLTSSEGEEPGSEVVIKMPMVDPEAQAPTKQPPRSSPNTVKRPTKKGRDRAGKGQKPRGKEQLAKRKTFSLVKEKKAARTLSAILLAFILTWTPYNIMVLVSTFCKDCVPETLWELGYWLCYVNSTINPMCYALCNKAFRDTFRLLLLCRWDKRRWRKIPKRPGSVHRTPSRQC

[4] = molecular target: 5-hydroxytryptamine receptor 5A (Homo sapiens) (UniProt P47898); assay: Displacement of [3H]LSD from human recombinant 5-HT5A receptor expressed in HEK293 cells at 10^-5 M; type: cell-based
Outline: (§2)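 Radioligand binding screen run at a single test concentration of 10^-5 M. Each target used its stated receptor source (human recombinant CHO or HEK-293 cells, endogenous cell lines, or rat tissue membranes) with the listed radioligand.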

Rattus norvegicus [5] = species on record: Rattus norvegicus; assay: Displacement of […] from rat cerebral cortex GABA-gated chloride channel at 10^-5 M; type: tissue-based; outline: as §2
[6] = molecular target: Muscarinic acetylcholine receptor M5 (Homo sapiens) (UniProt P08912); assay: Displacement of [3H]4-DAMP from human recombinant muscarinic M5 receptor expressed in CHO cells at 10^-5 M; type: cell-based; outline: as §2
[7] = molecular target: Prostaglandin E2 receptor EP2 subtype (Homo sapiens) (UniProt P43116); assay: Displacement of [3H]PGE2 from human recombinant prostanoid EP2 receptor expressed in HEK293 cells at 10^-5 M; type: cell-based; outline: as §2
[8] = molecular target: Adenosine receptor A3 (Homo sapiens) (UniProt P0DMS8); assay: Displacement of [125I]ABMECA from human recombinant adenosine A3 receptor expressed in HEK293 cells at 10^-5 M; type: cell-based; outline: as §2
[9] = molecular target: Vasopressin V1a receptor (Homo sapiens) (UniProt P37288); assay: Displacement of [3H]AVP from human recombinant arginine vasopressin receptor 1a expressed in CHO cells at 10^-5 M; type: cell-based; outline: as §2
[10] = molecular target: Cannabinoid receptor 1 (Homo sapiens) (UniProt P21554); assay: Displacement of [3H]CP 55940 from human recombinant CB1 receptor expressed in CHO cells at 10^-5 M; type: cell-based; outline: as §2
[11] = molecular target: Translocator protein (Rattus norvegicus) (UniProt P16257); assay: Displacement of [3H]PK 11195 from rat heart peripheral-type benzodiazepine receptor at 10^-5 M; outline: as §2
Sequence of Translocator protein (Rattus norvegicus) (P16257 whole entry, looked up): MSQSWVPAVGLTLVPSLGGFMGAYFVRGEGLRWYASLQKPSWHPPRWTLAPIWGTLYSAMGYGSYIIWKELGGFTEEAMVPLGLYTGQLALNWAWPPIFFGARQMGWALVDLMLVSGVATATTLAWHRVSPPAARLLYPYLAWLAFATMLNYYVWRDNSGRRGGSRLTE

[12] = molecular target: B2 bradykinin receptor (Homo sapiens) (UniProt P30411); assay: Displacement of [3H]bradykinin from human recombinant B2 bradykinin receptor at 10^-5 M; outline: as §1
[13] = molecular target: Muscarinic acetylcholine receptor M4 (Homo sapiens) (UniProt P08173); assay: Displacement of [3H]4-DAMP from human recombinant muscarinic M4 receptor expressed in CHO cells at 10^-5 M; type: cell-based; outline: as §2
[14] = molecular target: Sodium-dependent dopamine transporter (Homo sapiens) (UniProt Q01959); assay: Displacement of [3H]BTCP from human recombinant dopamine transporter expressed in CHO cells at 10^-5 M; type: cell-based; outline: as §2
[15] = molecular target: Endothelin-1 receptor (Homo sapiens) (UniProt P25101); assay: Displacement of [125I]Endothelin-1 from human recombinant Endothelin-1 receptor expressed in CHO cells at 10^-5 M; type: cell-based; outline: as §2
[16] = molecular target: Histamine H1 receptor (Homo sapiens) (UniProt P35367); assay: Displacement of [3H]pyrilamine from human recombinant histamine H1 receptor expressed in HEK293 cells at 10^-5 M; type: cell-based; outline: as §1
Sequence of Histamine H1 receptor (Homo sapiens) (P35367 whole entry): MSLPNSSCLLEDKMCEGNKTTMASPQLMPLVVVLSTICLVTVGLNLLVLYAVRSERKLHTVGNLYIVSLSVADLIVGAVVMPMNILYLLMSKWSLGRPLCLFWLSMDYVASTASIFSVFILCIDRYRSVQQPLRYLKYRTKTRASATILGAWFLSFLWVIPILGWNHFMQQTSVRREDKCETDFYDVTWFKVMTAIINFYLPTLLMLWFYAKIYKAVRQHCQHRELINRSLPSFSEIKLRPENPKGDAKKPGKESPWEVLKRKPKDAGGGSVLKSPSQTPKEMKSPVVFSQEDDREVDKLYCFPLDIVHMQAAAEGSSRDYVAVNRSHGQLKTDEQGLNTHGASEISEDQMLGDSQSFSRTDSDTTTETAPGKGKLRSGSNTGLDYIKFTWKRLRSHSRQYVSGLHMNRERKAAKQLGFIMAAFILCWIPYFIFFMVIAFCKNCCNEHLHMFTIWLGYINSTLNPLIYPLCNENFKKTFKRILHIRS

Rattus norvegicus [17] = species on record: Rattus norvegicus; assay: Displacement of [3H]alpha,beta-MeATP from rat urinary bladder P2X receptor at 10^-5 M; outline: as §1
[18] = molecular target: 5-hydroxytryptamine receptor 7 (Homo sapiens) (UniProt P34969); assay: Displacement of [3H]LSD from human recombinant 5-HT7 receptor expressed in CHO cells at 10^-5 M; type: cell-based; outline: as §2
Sequence of 5-hydroxytryptamine receptor 7 (Homo sapiens) (P34969 whole entry): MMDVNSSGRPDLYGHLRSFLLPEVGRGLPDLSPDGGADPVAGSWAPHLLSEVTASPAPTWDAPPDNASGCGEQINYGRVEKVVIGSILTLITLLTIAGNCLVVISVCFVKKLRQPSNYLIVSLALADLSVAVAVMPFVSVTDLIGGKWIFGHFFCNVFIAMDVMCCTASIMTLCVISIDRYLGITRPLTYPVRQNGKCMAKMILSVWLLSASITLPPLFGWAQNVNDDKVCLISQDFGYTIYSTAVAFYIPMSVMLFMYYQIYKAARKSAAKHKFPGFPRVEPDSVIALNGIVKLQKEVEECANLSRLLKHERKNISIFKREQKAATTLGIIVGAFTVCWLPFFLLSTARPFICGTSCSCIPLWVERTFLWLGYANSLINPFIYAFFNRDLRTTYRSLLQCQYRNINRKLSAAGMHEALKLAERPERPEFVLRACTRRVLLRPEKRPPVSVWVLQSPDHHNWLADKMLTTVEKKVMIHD

Mus musculus [19] = assay: Anticonvulsant activity in mouse assessed as protection against maximal electric shock-induced seizures at 3 mg/kg, ip measured after 0.5 hrs; type: functional, organism-based
Outline: (§3)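 Mice dosed ip with suspension in 0.5% methylcellulose; maximal electroshock applied at the listed time after dosing. Protection = abolition of hindlimb tonic extension component of seizure; reported as animals protected/animals tested.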

Mus musculus [20] = assay: Anticonvulsant activity in mouse assessed as protection against maximal electric shock-induced seizures at 30 mg/kg, ip measured after 4 hrs; type: functional, organism-based; outline: as §3
[21] = molecular target: Sodium-dependent noradrenaline transporter (Homo sapiens) (UniProt P23975); assay: Displacement of [3H]nisoxentine from human recombinant norepinephrine transporter expressed in CHO cells at 10^-5 M; type: cell-based; outline: as §1
[22] = molecular target: Somatostatin receptor (Mus musculus) (UniProt P30935+O08858+P30875+P30873+P49660); assay: Displacement of [125I]Tyr11-somatostatin-14 from somatostatin receptor in mouse AtT20 cells at 10^-5 M; type: cell-based; outline: as §2
Sequence of Somatostatin receptor (Mus musculus) (P30935 whole entry): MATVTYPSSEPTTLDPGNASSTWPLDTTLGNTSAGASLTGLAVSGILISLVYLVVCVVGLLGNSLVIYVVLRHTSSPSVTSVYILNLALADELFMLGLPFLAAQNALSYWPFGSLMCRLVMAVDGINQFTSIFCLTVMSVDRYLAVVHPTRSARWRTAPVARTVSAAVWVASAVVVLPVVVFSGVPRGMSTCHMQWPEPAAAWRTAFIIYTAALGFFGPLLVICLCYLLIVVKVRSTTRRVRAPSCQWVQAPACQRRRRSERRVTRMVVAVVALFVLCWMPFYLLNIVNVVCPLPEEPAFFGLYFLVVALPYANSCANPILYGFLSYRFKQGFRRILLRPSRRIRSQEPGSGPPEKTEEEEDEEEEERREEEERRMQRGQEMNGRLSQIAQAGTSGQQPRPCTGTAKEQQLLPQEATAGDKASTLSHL
Sequence of Somatostatin receptor (Mus musculus) (O08858 whole entry): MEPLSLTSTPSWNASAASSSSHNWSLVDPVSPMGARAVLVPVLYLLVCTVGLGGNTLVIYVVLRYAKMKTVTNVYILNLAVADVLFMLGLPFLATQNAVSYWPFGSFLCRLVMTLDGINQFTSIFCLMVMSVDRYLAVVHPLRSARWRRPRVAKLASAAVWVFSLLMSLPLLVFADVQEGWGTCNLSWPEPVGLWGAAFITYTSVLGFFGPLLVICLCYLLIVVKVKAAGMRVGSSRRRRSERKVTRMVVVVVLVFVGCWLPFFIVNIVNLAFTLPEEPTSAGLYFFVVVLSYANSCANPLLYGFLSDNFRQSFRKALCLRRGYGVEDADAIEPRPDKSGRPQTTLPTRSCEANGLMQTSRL
Sequence of Somatostatin receptor (Mus musculus) (P30875 whole entry): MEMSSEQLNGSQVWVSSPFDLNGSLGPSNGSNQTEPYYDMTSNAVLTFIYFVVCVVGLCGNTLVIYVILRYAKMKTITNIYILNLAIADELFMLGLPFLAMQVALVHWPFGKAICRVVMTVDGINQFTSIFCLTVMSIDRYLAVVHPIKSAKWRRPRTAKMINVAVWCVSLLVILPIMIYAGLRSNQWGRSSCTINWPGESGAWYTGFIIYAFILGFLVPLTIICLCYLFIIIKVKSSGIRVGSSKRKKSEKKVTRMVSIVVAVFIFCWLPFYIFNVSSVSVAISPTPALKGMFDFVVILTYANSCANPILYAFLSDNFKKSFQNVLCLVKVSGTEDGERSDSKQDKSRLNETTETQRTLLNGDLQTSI
Sequence of Somatostatin receptor (Mus musculus) (P30873 whole entry): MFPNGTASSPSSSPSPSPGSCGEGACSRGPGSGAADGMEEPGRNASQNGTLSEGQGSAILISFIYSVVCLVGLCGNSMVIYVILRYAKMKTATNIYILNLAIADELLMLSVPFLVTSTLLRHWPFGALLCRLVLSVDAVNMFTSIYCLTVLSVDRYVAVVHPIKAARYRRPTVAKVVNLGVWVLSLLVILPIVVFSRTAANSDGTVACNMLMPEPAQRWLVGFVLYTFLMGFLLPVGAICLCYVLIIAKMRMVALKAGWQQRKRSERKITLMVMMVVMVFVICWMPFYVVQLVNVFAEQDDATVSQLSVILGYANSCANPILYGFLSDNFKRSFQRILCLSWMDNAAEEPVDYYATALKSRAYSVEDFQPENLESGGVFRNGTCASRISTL
Sequence of Somatostatin receptor (Mus musculus) (P49660 with tags, fused parts or gaps): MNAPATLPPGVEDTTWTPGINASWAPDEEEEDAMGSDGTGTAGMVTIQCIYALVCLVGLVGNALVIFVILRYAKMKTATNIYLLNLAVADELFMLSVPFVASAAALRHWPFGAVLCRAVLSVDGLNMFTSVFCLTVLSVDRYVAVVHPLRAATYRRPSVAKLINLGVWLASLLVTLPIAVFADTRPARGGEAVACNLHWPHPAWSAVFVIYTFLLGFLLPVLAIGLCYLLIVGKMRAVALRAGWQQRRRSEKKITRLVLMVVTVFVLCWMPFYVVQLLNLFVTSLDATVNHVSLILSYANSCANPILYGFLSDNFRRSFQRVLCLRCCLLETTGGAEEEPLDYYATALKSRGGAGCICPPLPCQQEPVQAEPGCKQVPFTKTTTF

Rattus norvegicus [23] = assay: Anticonvulsant activity in pilocarpine-induced status epilepticus Sprague-Dawley rat model at 30 mg/kg, ip after 2 hrs during post stage 3 seizure; type: functional, organism-based
Outline: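 Rats given pilocarpine 50 mg/kg ip and observed to first convulsive seizure (Racine stage 3–5, time zero); test drug then given ip in 0.5% methylcellulose. Efficacy = halting further stage 3–5 convulsive seizures; scored protected/tested, time after first stage 3 seizure.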

[24] = molecular target: 5-hydroxytryptamine receptor 1B (Rattus norvegicus) (UniProt P28564); assay: Displacement of [125I]CYP from rat cerebral cortex 5-HT1B receptor at 10^-5 M in the presence of isoproternol; type: tissue-based; outline: as §2
Sequence of 5-hydroxytryptamine receptor 1B (Rattus norvegicus) (P28564 whole entry): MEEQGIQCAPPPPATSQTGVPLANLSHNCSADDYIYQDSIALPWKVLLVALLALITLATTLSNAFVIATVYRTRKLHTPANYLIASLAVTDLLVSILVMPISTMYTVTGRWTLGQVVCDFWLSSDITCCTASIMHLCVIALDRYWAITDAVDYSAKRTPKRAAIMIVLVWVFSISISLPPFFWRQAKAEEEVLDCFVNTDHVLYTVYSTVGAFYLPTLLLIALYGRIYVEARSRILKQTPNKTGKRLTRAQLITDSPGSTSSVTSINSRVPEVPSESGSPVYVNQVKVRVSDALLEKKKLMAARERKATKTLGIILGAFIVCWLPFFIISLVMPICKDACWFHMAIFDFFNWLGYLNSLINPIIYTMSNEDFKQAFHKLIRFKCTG

[25] = molecular target: 5-hydroxytryptamine receptor 6 (Homo sapiens) (UniProt P50406); assay: Displacement of [3H]LSD from human recombinant 5-HT6 receptor expressed in CHO cells at 10^-5 M; type: cell-based; outline: as §2
[26] = molecular target: D(2) dopamine receptor (Homo sapiens) (UniProt P14416); assay: Displacement of [3H]methylspiperone from human recombinant Dopamine D2S receptor expressed in HEK293 cells at 10^-5 M; type: cell-based; outline: as §1
U-937 = assay: Displacement of [125I]TNF-alpha from TNF-alpha receptor in human U937 cells at 10^-5 M; type: cell-based; outline: as §2
CHO = assay: Displacement of [3H]DADLE from human recombinant delta-type 2 opioid receptor expressed in CHO cells at 10^-5 M; type: cell-based; outline: as §2
[27] = molecular target: Beta-1 adrenergic receptor (Homo sapiens) (UniProt P08588); assay: Displacement of [3H](-)CGP12177 from human recombinant Beta-1 adrenergic receptor expressed in HEK293 cells at 10^-5 M; type: cell-based; outline: as §2
Sequence of Beta-1 adrenergic receptor (Homo sapiens) (P08588 whole entry, looked up): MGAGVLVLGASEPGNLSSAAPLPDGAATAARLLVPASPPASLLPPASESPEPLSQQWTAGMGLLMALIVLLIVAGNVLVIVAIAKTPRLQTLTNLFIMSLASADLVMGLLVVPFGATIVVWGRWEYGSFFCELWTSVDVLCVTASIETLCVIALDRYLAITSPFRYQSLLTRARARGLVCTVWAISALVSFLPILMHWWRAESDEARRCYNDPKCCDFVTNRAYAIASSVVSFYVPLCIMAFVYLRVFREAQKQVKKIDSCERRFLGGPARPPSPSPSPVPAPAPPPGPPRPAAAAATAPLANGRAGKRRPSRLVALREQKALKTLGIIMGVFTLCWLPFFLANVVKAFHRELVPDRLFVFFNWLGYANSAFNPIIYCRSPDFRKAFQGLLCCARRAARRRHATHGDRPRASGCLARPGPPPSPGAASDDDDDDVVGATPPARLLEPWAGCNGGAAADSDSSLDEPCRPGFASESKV

Rattus norvegicus [28] = species on record: Rattus norvegicus; assay: Displacement of [35S]dATPalpha S from rat cerebral cortex P2Y receptor at 10^-5 M; type: tissue-based; outline: as §2
[29] = molecular target: D(1A) dopamine receptor (Homo sapiens) (UniProt P21728); assay: Displacement of [3H]SCH23390 from human recombinant Dopamine D1 receptor expressed in CHO cells at 10^-5 M; type: cell-based; outline: as §1
Sequence of D(1A) dopamine receptor (Homo sapiens) (P21728 whole entry): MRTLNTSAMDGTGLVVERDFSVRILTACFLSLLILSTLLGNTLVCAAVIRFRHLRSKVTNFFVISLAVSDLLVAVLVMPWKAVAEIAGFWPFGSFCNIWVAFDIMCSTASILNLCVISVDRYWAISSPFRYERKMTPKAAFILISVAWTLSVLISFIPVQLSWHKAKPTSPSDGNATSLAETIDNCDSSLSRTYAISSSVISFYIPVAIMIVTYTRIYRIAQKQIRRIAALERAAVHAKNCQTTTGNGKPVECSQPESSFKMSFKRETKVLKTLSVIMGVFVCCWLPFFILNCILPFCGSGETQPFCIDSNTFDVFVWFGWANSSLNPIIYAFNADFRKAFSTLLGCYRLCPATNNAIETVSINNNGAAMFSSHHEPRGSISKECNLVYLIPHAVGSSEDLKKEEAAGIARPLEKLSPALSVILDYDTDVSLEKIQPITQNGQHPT

[30] = molecular target: Type-2 angiotensin II receptor (Homo sapiens) (UniProt P50052); assay: Displacement of [125I]CGP42112A from human recombinant AT2 receptor expressed in HEK293 cells at 10^-5 M; type: cell-based; outline: as §2

SMILES | inhibition [1] [%] | inhibition [2] [%] | inhibition [3] [%] | inhibition [4] [%] | inhibition (Rattus norvegicus [5]) [%] | inhibition [6] [%] | inhibition [7] [%] | inhibition [8] [%] | inhibition [9] [%] | inhibition [10] [%] | inhibition [11] [%] | inhibition [12] [%] | inhibition [13] [%] | inhibition [14] [%] | inhibition [15] [%] | inhibition [16] [%] | inhibition (Rattus norvegicus [17]) [%] | inhibition [18] [%] | Activity (Mus musculus [19]) | Activity (Mus musculus [20]) | also measured
Cc1cccc(C)c1OCCOCCN[C@@H](C)CO | 57.4 | 8.3 | 22.8 | 10.7 | 4.6 | 5.7 | 11.2 | 3 | -0.8 | 11.1 | -6.7 | 1.6 | 15.7 | 16.2 | -4.4 | 14.1 | 4.8 | 24.6 | inactive | inactive | inhibition [21]: 34.5%; inhibition [22]: -2%; Activity (Rattus norvegicus [23]): inactive; inhibition [24]: 16.5%; inhibition [25]: 15.4%; inhibition [26]: 14.7%; inhibition (U-937): 4.6%; inhibition (CHO): -2.2%; inhibition [27]: 11.1%; inhibition (Rattus norvegicus [28]): 9.4%; inhibition [29]: 16.2%; inhibition [30]: 11.7%
Cc1cccc(C)c1OCCOCCN[C@H](C)CO | 44.1 | 31.3 | 6 | 4.2 | -7.6 | 8.6 | 3.4 | -1.8 | -3.2 | 12.6 | -3.9 | -3.9 | 11.2 | 24.5 | -3.4 | 22.7 | 3.5 | 24.5 | inactive | inactive | inhibition [21]: 52.6%; inhibition [22]: -5.5%; Activity (Rattus norvegicus [23]): inactive; inhibition [24]: -1.8%; inhibition [25]: 6.7%; inhibition [26]: 12%; inhibition (U-937): 5.1%; inhibition (CHO): -1.7%; inhibition [27]: 4.8%; inhibition (Rattus norvegicus [28]): 9.4%; inhibition [29]: 12.4%; inhibition [30]: 6.4%
